Laboratory results reported in paper PMC8089085 (Drug Design, Development and Therapy, 2021).
Read-outs that look alike come from different tables or passages of the source.

Columns and labels:
healthy subjects = assay: Tolerability assessment; type: in vivo, human; conditions: after multiple administrations in healthy subjects
How it was run: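 Healthy subjects given at least one dose were followed from first administration to study end. Monitoring covered vital signs (systolic and diastolic pressure, pulse rate), physical examinations and adverse events. Events were elicited by nonleading open questioning and individual interviews, and each was judged for relation to the investigational drug.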

[1] = type: in vivo, human
How it was run: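 Randomized open-label three-way crossover in healthy subjects: six sequences, five per sequence, ≥7 days washout. SGLT2 inhibitor 25 mg, PPAR-γ agonist 0.5 mg or both given orally once daily for 5 days, fasting ≥8 h. EDTA plasma sampled predose and 0.33–24 h after fifth dose; UPLC-MS/MS, calibration 5.00–1000 ng/mL. Noncompartmental analysis; mixed-effect model giving geometric mean ratios with 90% CI.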

[2] = lobeglitazone, with vs without empagliflozin
[3] = empagliflozin, with vs without lobeglitazone

Structure (SMILES) | other tolerability parameters (laboratory test results, vital signs, physical examination) (healthy subjects) | 90% CI of AUCtau combination therapy-to-monotherapy ratio [1, 2] | 90% CI of Cmax,ss combination therapy-to-monotherapy ratio [1, 2] | 90% CI of AUCtau combination therapy-to-monotherapy ratio [1, 3] | 90% CI of Cmax,ss combination therapy-to-monotherapy ratio [1, 3]
COc1ccc(Oc2cc(N(C)CCOc3ccc(CC4SC(=O)NC4=O)cc3)ncn2)cc1 (stereo not drawn) [Lobeglitazone] | no clinically significant findings | 0.851–1.018 | 0.869–0.995 | – | –
OC[C@H]1O[C@@H](c2ccc(Cl)c(Cc3ccc(O[C@H]4CCOC4)cc3)c2)[C@H](O)[C@@H](O)[C@@H]1O [Empagliflozin] | no clinically significant findings | – | – | 0.945–1.133 | 0.956–1.150
